Measured values published in ChEMBL document CHEMBL1121795, “Esters of isoguvacine as potential prodrugs” (J Med Chem, 1981).

Columns and labels:
[1] = Half-life was measured in 10% human serum at 10 mM concentration; type: ADME
Method in brief: (§1)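 Medium was 45 mL 0.5 M KCl, 0.5 mL phosphate buffer and 5.0 mL human serum (protein 69–78 mg/mL, BSA standard), N2-purged 2 h with pH held at 7.2–7.6 using 0.1 N HCl. Ester (0.05 or 0.5 mmol) was added; a pH-stat held 7.35 with 0.1 or 0.5 N NaOH at 37 °C. Half-life was calculated from base consumed.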

[2] = Half-life was measured in 10% human serum at 1 mM concentration; type: ADME; method in brief: as §1
[3] = Half-life was measured in 0.5 M KCl at 10 mM concentration; type: ADME; details: 0.5 M KCl solution
Method in brief: (§2)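 Chemical stability was measured with 0.5 mmol ester in 50 mL 0.5 M KCl plus 0.5 mL pH 7.00 phosphate buffer (10 mM), at pH 7.35 and 37 °C. pH-stat titration with 0.5 N NaOH recorded base consumption against time for the 2 acid equivalents released. Pseudo-first-order half-life, mean of at least two runs.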

[4] = species on record: Mus musculus; assay: Compound was tested for anticonvulsant activity by measuring its effect on convulsions induced by electroshock in mice.; type: functional
Method in brief: (§3)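 Mice, at least five per group at each time point, received the ester ip; convulsions were induced 0.5, 1, 2, 3, 4, 5, 6, 17 and 24 h later. Value is the minimum effective anticonvulsant dose (mg/kg), with the time between dosing and onset of activity.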

[5] = species on record: Mus musculus; assay: Compound was tested for anticonvulsant activity by measuring its effect on convulsions induced by bicuculline in mice.; type: functional; method in brief: as §3
[6] = species on record: Mus musculus; assay: Compound was tested for anticonvulsant activity by measuring its effect on convulsions induced by isoniazide in mice.; type: functional; method in brief: as §3
[7] = Half-life was measured in 10% human serum at 10 mM of ester; type: ADME; method in brief: as §1
[8] = Half-life was measured in 0.5 M KCl at 10 mM dose.; type: ADME; details: 0.5 M KCl solution; method in brief: as §2
[9] = Half-life was measured in 10% human serum at 1 mM dose.; type: ADME; method in brief: as §1
[10] = Half-life was measured in 10% human serum at 10 mM dose.; type: ADME; method in brief: as §1

SMILES | half-life at 10000 µM [1] [h] | half-life at 1000 µM [2] [h] | half-life at 10000 µM [3] [h] | half-life at 10000 µM [7] [h] | half-life at 10000 µM [8] [h] | half-life at 1000 µM [9] [h] | half-life at 10000 µM [10] [h] | Anticonvulsant dose [4] [mg/kg] | Anticonvulsant dose [5] [mg/kg] | Anticonvulsant dose [6] [mg/kg]
Cl.O=C(O)C1=CCNCC1 [ISOGUVACINE HYDROCHLORIDE] |  |  |  |  |  |  |  | >80 | >80 | >160
O=C(O)/C=C/C(=O)O.O=C(OCOC(=O)c1ccccc1)C1=CCNCC1 | 0.4 | 0.07 | 9.3 |  |  |  |  | >80 | >80 | >160
Br.CCOC(=O)COC(=O)C1=CCNCC1 |  |  |  | 300 |  |  |  |  |  | 
CC(=O)OCOC(=O)C1=CCNCC1.O=C(O)/C=C/C(=O)O | 1.2 | 0.6 | 10.9 |  |  |  |  | 5 | >80 | 40
CC(C)CC(=O)OCOC(=O)C1=CCNCC1.O=C(O)/C=C/C(=O)O | 3.5 | 0.72 | 13.3 |  |  |  |  |  |  | 
CC(C)(C)C(=O)OCOC(=O)C1=CCNCC1.O=C(O)/C=C/C(=O)O | 14.9 | 4.6 | 17.1 |  |  |  |  | 10 | 20 | >160
COC(=O)C1=CCNCC1.Cl |  |  |  | 430 |  |  |  |  |  | 

More lines, main results first:

half-life at 10000 µM [1] [h] | half-life at 1000 µM [2] [h] | half-life at 10000 µM [3] [h] | half-life at 10000 µM [7] [h] | half-life at 10000 µM [8] [h] | half-life at 1000 µM [9] [h] | half-life at 10000 µM [10] [h] | SMILES | Anticonvulsant dose [4] [mg/kg] | Anticonvulsant dose [5] [mg/kg] | Anticonvulsant dose [6] [mg/kg]
0.14 | 0.03 | 10 |  |  |  |  | O=C(O)/C=C/C(=O)O.O=C(OCOC(=O)C1CCCCC1)C1=CCNCC1 |  |  | 
 |  |  | 600 |  |  |  | Br.CCCCOC(=O)C1=CCNCC1 | 40 | 40 | >160
7.9 | 2.3 | 15.7 |  |  |  |  | CCC(CC)C(=O)OCOC(=O)C1=CCNCC1.O=C(O)/C=C/C(=O)O |  |  | 
0.28 | 0.03 | 12 |  |  |  |  | CCCCC(=O)OCOC(=O)C1=CCNCC1.O=C(O)/C=C/C(=O)O |  |  | 
0.25 | 0.06 | 11.7 |  |  |  |  | CCCC(=O)OCOC(=O)C1=CCNCC1.O=C(O)/C=C/C(=O)O |  |  | 
0.32 | 0.06 | 13 |  |  |  |  | CCCCCC(=O)OCOC(=O)C1=CCNCC1.O=C(O)/C=C/C(=O)O |  |  | 
0.73 | 0.13 | 10.8 |  |  |  |  | CC(C)C(=O)OCOC(=O)C1=CCNCC1.O=C(O)/C=C/C(=O)O |  |  | 
 |  |  |  | 11.1 | 0.17 | 0.54 | CCC(=O)OCOC(=O)C1=CCNCC1.O=C(O)/C=C/C(=O)O | >80 | >80 | 40
